For test [1], the target named is T1, Fatty-acid amide hydrolase 1 (Rattus norvegicus, UniProt P97612).
T1 sequence (P97612 whole entry): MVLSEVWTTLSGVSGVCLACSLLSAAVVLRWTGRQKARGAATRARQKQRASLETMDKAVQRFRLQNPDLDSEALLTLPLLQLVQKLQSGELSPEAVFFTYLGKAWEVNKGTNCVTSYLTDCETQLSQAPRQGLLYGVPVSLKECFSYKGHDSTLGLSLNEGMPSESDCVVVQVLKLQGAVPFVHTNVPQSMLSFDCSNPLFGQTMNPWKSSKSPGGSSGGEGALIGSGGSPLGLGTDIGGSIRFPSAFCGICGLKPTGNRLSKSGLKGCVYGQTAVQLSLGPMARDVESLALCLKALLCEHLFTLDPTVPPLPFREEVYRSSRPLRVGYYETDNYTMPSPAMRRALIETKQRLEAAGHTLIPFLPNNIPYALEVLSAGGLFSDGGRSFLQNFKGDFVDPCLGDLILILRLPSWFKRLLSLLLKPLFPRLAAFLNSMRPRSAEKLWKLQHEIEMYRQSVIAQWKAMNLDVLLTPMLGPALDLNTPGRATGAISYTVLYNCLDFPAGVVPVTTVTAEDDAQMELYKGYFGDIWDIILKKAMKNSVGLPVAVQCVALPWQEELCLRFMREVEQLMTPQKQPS
The experiment in a line: Inhibition of rat brain FAAH mediated [14C]anandamide hydrolysis. The method in brief: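 Hydrolysis of [14C]anandamide was measured with rat brain membranes as the enzyme source; means of n = 4.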

Test [2] concerns RBL-2H3. The test can be described thus: Inhibition of [14C]anandamide uptake in rat RBL-2H3. The test is classed as functional, cell-based. Summed up:
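Uptake of [14C]anandamide was measured in intact RBL-2H3 cells; means of n = 4.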

Test [3] can be described thus: Inhibition of human MAGL mediated [14C]2-AG hydrolysis in COS cell. The test is classed as cell-based. The method in brief: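 Enzyme source was cytosolic fractions of COS cells (MAGL-expressing), with hydrolysis of [14C]2-AG as the read-out; means of 4 determinations.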
Test [4] has as its target T2, Diacylglycerol lipase-alpha (Homo sapiens, UniProt Q9Y4D2).
T2 sequence (Q9Y4D2 whole entry): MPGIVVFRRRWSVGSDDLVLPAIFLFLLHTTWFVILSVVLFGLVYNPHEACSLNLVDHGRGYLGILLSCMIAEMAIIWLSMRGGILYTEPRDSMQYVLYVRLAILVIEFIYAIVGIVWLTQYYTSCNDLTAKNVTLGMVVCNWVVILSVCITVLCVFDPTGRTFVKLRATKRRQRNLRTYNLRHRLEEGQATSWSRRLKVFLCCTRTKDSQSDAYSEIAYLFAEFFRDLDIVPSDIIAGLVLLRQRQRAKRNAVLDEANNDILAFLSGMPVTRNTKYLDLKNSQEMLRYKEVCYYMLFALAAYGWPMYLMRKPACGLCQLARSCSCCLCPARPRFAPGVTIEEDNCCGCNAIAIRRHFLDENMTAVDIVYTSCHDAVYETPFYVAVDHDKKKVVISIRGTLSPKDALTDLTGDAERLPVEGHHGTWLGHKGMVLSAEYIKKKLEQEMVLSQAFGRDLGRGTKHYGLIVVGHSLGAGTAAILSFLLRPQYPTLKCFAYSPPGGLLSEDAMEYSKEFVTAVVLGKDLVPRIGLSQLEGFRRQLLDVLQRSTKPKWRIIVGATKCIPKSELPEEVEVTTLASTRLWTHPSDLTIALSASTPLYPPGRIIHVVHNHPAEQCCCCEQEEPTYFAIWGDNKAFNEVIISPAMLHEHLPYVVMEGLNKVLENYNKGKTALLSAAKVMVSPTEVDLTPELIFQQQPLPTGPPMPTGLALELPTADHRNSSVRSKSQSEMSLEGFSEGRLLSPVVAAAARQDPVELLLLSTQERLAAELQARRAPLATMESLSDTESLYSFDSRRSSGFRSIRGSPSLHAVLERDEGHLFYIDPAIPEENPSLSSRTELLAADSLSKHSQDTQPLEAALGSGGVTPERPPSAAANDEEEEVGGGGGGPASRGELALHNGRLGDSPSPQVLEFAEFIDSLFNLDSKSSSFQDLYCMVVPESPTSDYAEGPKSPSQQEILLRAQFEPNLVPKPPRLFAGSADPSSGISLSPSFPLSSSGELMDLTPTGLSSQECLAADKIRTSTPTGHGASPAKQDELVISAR
The test can be described thus: Inhibition of human DAGLalpha mediated sn-1-[14C]oleoyl-2-arachidonoyl-glycerol hydrolysis to 2-AG in COS cell. Summed up: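 Substrate: sn-1-[14C]oleoyl-2-arachidonoyl-glycerol. Conversion into 2-AG and [14C]oleic acid was followed using membranes of COS cells overexpressing human recombinant DAGLα; n = 4 means.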

The target of test [5] is Cannabinoid receptor 1 (Homo sapiens, UniProt P21554). The experiment in a line: Binding affinity to human CB1 receptor expressed in COS cells. The test is classed as cell-based. The method in brief:
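Tested at CB1 receptors in transfected COS cells; means of 4 separate determinations.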

Test [6] deals with Cannabinoid receptor 2 (Homo sapiens, UniProt P34972). The experiment in a line: Binding affinity to human CB2 receptor expressed in COS cells. The test is classed as cell-based. The method in brief: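 Human CB2 receptor expressed by transfection in COS cells. Each value is the mean of 4 separate determinations.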
Chain of Cannabinoid receptor 2 (P34972 whole entry): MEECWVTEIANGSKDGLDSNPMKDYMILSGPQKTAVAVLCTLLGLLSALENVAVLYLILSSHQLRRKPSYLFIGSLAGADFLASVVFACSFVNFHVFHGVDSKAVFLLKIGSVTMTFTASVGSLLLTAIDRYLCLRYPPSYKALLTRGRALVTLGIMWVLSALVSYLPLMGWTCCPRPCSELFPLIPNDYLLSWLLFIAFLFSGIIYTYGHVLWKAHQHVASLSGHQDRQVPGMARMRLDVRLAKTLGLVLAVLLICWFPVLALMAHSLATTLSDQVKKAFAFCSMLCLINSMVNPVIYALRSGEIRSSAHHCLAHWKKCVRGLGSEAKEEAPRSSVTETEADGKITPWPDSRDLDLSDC
Test [7] concerns the target Transient receptor potential cation channel subfamily A member 1 (Rattus norvegicus, UniProt Q6RI86). The experiment in a line: Agonist activity at rat TRPA1 channel expressed in human HEK293 cells assessed as elevation in intracellular calcium flux. In kind it is functional, cell-based. The method in brief:
(§1)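 Stably rat TRPA1-transfected HEK-293 cells, grown 3 days, were loaded with 4 µM Fluo4-AM plus 0.02% Pluronic for 1 h at room temperature. They were washed and resuspended in Tyrode's buffer pH 7.4, and [Ca2+]i was read under stirring (ex 488/em 516 nm) before and after compound addition. EC50 is the half-maximal [Ca2+]i rise. Efficacy (100 µM compound) is expressed relative to 100 µM mustard oil; n = 4 means.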

For test [8], the target named is Transient receptor potential cation channel subfamily A member 1 (Rattus norvegicus) (UniProt Q6RI86). The test can be described thus: Agonist activity at rat TRPA1 channel expressed in human HEK293 cells assessed as elevation in intracellular calcium flux at 100 uM relative to mustard oil. The test is classed as functional, cell-based. Summed up:
as §1
In general terms: A change in cytosolic calcium serves as a functional read-out for many receptors and channels.

Test [9] concerns the target T3, Transient receptor potential cation channel subfamily V member 1 (Homo sapiens, UniProt Q8NER1). The experiment in a line: Agonist activity at human TRPV1 channel expressed in human HEK293 cells assessed as elevation in intracellular calcium flux. The test is classed as functional, cell-based. Summed up: (§2)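 HEK-293 cells overexpressing TRPV1 were used, with intracellular Ca2+ elevation as the read-out. The single-point value is the effect of 10 µM compound as percent of the Ca2+ response to 4 µM ionomycin. Data are means of 4 separate determinations.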

Test [10] concerns the target T3, Transient receptor potential cation channel subfamily V member 1. The test can be described thus: Agonist activity at human TRPV1 channel expressed in human HEK293 cells assessed as elevation in intracellular calcium flux at 10 uM relative to ionomycin. In kind it is functional, cell-based. The method in brief:
as §2

Chain of Cannabinoid receptor 1 (P21554 whole entry): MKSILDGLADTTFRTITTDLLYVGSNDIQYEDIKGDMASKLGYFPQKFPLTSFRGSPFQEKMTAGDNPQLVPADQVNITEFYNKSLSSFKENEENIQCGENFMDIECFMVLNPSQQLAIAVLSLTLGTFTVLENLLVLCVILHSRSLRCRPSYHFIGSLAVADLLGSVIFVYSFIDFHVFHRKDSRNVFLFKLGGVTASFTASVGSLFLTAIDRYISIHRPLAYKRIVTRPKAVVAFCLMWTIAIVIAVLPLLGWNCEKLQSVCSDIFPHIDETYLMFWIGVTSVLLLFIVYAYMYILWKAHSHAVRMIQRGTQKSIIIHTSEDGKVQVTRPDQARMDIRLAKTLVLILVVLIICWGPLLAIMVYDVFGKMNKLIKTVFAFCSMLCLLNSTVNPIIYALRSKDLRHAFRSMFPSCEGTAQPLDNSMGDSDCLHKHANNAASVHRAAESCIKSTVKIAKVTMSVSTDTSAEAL
T3 sequence (Q8NER1 whole entry): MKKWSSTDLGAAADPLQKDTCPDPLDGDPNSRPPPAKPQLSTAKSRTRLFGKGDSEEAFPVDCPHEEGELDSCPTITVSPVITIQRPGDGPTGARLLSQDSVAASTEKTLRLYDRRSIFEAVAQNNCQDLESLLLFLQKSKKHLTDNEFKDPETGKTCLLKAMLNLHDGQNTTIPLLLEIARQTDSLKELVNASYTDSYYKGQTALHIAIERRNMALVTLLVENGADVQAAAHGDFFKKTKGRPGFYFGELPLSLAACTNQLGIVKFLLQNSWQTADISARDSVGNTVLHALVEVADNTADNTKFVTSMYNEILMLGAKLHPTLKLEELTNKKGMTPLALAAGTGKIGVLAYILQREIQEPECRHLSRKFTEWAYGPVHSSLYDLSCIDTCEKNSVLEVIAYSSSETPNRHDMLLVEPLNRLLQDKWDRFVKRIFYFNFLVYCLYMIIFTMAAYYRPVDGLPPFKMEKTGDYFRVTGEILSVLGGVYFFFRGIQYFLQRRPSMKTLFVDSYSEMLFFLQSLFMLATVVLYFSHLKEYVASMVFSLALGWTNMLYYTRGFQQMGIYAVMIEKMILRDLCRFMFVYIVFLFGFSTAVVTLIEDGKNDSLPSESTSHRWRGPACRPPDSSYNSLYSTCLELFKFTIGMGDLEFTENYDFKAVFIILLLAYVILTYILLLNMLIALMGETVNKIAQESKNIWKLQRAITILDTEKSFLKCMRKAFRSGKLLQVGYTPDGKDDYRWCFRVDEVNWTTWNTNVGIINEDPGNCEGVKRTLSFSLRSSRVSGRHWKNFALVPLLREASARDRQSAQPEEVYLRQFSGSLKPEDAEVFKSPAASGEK
Chain of Transient receptor potential cation channel subfamily A member 1 (Q6RI86 whole entry): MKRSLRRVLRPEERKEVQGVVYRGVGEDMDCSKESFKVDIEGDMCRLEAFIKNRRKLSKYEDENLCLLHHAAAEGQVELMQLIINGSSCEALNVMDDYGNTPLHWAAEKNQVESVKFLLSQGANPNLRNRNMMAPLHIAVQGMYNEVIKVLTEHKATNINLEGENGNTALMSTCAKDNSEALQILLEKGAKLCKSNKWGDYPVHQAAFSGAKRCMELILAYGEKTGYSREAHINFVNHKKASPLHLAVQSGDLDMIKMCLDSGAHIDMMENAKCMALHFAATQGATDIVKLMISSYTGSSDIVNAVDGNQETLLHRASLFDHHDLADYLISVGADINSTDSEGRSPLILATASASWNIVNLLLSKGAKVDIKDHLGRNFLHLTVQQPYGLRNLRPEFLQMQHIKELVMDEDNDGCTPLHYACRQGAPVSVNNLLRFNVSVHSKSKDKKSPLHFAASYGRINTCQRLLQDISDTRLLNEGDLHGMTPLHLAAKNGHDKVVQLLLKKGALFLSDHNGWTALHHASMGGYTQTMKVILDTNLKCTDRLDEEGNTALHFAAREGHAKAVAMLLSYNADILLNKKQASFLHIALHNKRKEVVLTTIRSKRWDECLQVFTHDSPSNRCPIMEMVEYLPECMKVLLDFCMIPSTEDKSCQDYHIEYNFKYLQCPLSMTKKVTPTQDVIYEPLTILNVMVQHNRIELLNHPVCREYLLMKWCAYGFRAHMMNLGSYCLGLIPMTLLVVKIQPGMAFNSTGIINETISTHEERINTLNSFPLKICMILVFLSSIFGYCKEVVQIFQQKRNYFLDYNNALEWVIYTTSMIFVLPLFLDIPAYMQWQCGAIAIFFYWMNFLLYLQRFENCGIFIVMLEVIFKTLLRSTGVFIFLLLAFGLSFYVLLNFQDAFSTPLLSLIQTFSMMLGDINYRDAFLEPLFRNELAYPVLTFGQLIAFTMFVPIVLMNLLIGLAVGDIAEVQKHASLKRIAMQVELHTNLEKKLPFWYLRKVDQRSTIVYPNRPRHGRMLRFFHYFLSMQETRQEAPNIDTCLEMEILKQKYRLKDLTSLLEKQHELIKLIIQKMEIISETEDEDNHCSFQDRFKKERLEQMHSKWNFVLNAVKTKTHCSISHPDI
Chain of Transient receptor potential cation channel subfamily A member 1 (Rattus norvegicus) (Q6RI86 whole entry): as above

For the compound `CC(C)Cn1nnnc1CNC(=O)c1ccc(-c2ccccc2)cc1`, the concentration for half-maximal inhibition (IC50) (commonly the concentration that inhibits the measured activity by half) in test [1] is more than 50 µM; in test [2] it was more than 25 µM; in test [3], more than 10 µM; in [4] it was more than 10 µM. The Ki in test [5] and in [6] was more than 10 µM throughout. For the same compound, the EC50 (in general, the midpoint of the concentration-response curve) was more than 100 µM in test [7] and 15 µM in test [9]. The Efficacy in test [8] is 26.1%; in test [10] it was 9.1%.
With `CC(C)Cn1nnnc1Cc1ccc(-c2ccccc2)cc1`, the IC50 in [1] is more than 50 µM; in test [2], more than 25 µM; in [3], more than 10 µM; in test [4], more than 10 µM. Moreover, the figures for the inhibition constant Ki in [5] and in [6] were more than 10 µM and 7.7 µM, respectively. The EC50 in test [7] and in test [9] was more than 100 µM each time. The Efficacy in [8] was 50.8%; in [10], 4.7%.
In the case of `CC(C)Cn1nnc(Cc2ccc(-c3ccccc3)cc2)n1`, the IC50 was more than 50 µM in test [1], more than 25 µM in test [2], more than 10 µM in test [3] and more than 10 µM in test [4]. Further, the Ki (in general, a measure of affinity in units of concentration, obtained from inhibition or displacement) in test [5] is 1.6 µM; in [6], 4.7 µM. Further, the EC50 amounted to 26.3 µM in test [7] and 10 µM in [9]. Further, the figures for the Efficacy in [8] and in [10] were 136% and 20.7%, respectively.
Take `CN(C)C(=O)Cn1nnnc1Cc1ccc(-c2ccccc2)cc1`: the 50% inhibitory concentration (IC50) was more than 50 µM in test [1], 5.1 µM in test [2], more than 10 µM in test [3] and more than 10 µM in test [4]. The inhibition constant Ki in [5] and in [6] was more than 10 µM each time. Moreover, the EC50 in test [7] and in [9] was more than 100 µM throughout. Further, the figures for the Efficacy in test [8] and in test [10] were 0% and 4%, respectively.
Regarding `COC(=O)Cn1nnc(CNC(=O)c2ccc(-c3ccccc3)cc2)n1`, the 50% inhibitory concentration (IC50) in test [1] is more than 50 µM; in test [2] it was more than 25 µM; in test [3], more than 10 µM; in [4] it was more than 10 µM. For the same compound, the inhibition constant (Ki) in [5] and in test [6] was more than 10 µM each time. For the same compound, the EC50 in test [7] and in test [9] was more than 100 µM in each case. Moreover, the Efficacy in [8] was found to be 0%; in test [10] it was 2.2%.
For `N#CCn1nnc(Cc2ccc(-c3ccccc3)cc2)n1`, the IC50 in test [1] was more than 50 µM; in [2], 5.1 µM; in [3] it was more than 10 µM; in test [4], more than 10 µM. Besides, the Ki is more than 10 µM in [5] and 6.2 µM in test [6]. The figures for the concentration giving a half-maximal response (EC50) in test [7] and in [9] were 16.2 µM and more than 100 µM, respectively. In addition, the Efficacy amounted to 102% in [8] and 0% in [10].
`N#CCn1nnnc1CNC(=O)c1ccc(-c2ccccc2)cc1`: the IC50 in test [1] was more than 50 µM; in test [2], more than 25 µM; in test [3], more than 10 µM; in test [4], more than 10 µM. Further, the inhibition constant Ki in test [5] and in [6] was more than 10 µM throughout. Further, the 50% effective concentration (EC50) in test [7] and in test [9] was more than 100 µM each time. Further, the figures for the Efficacy in test [8] and in test [10] were 0% and 6.3%, respectively.
On to `CC(=O)Cn1nnc(Cc2ccc(-c3ccccc3)cc2)n1`, for which the 50% inhibitory concentration (IC50) is more than 50 µM in [1], more than 25 µM in [2], more than 10 µM in test [3] and more than 10 µM in test [4]. In addition, the Ki in test [5] is more than 10 µM; in [6], 5.2 µM. The EC50 in test [7] and in [9] was more than 100 µM in each case. The Efficacy in test [8] came to 61.4%; in [10], 0%.
`CC(C)Cn1nnc(CNC(=O)c2ccc(-c3ccccc3)cc2)n1`: the 50% inhibitory concentration (IC50) is more than 50 µM in test [1], more than 25 µM in test [2], more than 10 µM in test [3] and more than 10 µM in test [4]. The Ki in [5] and in [6] was more than 10 µM throughout. The 50% effective concentration (EC50) in [7] was more than 100 µM; in test [9], 53.5 µM. For the same compound, the figures for the Efficacy in [8] and in [10] were 0% and 10.2%, respectively.
With `CC(=O)Cn1nnnc1Cc1ccc(-c2ccccc2)cc1`, the IC50 in test [1] is more than 50 µM; in test [2], 5 µM; in test [3] it was more than 10 µM; in [4], more than 10 µM. Besides, the Ki in test [5] and in [6] was more than 10 µM each time. Besides, the EC50 in test [7] and in test [9] was more than 100 µM in each case. In addition, the Efficacy in [8] came to 11.4%; in [10], 0%.
On to `CC(=O)Cn1nnnc1CNC(=O)c1ccc(-c2ccccc2)cc1`, for which the IC50 in [1] is more than 50 µM; in test [2] it was 12.5 µM; in test [3], more than 10 µM; in test [4], more than 10 µM. Moreover, the inhibition constant Ki in test [5] and in test [6] was more than 10 µM each time. Moreover, the concentration giving a half-maximal response (EC50) in test [7] and in [9] was more than 100 µM in each case. The Efficacy stood at 0% in [8] and 7.7% in test [10].
Turning to `N#CCn1nnnc1Cc1ccc(-c2ccccc2)cc1`, the half-maximal inhibitory concentration (IC50) in test [1] was more than 50 µM; in test [2], 24.8 µM; in test [3], more than 10 µM; in [4], more than 10 µM. The Ki in [5] and in [6] was more than 10 µM throughout. In addition, the half-maximal effective concentration (EC50) is 26.3 µM in test [7] and more than 100 µM in [9]. Besides, the Efficacy in test [8] stood at 83.2%; in test [10], 5.4%.
Regarding `CC(=O)Cn1nnc(CNC(=O)c2ccc(-c3ccccc3)cc2)n1`, the half-maximal inhibitory concentration (IC50) in test [1] was more than 50 µM; in [2], more than 25 µM; in test [3], more than 10 µM; in [4], more than 10 µM. Also, the Ki in [5] and in test [6] was more than 10 µM throughout. The EC50 in test [7] and in test [9] was more than 100 µM each time. The Efficacy is 14% in [8] and 0% in test [10].

Source of the values: ChEMBL document CHEMBL1145628, “New tetrazole-based selective anandamide uptake inhibitors” (Bioorg Med Chem Lett, 2008).
